These results are taken from ChEMBL document CHEMBL4513216, “Probing the Open Global Health Chemical Diversity Library for Multistage-Active Starting Points for Next-Generation Antimalarials” (ACS Infect Dis, 2020).

The data set is described as follows: Toxicity liver stage against HepG2, at 10uM. It counts as cell-based. Details: test concentration 10 uM, cell line HepG2-A16-CD81EGFP. As to conditions: human, HepG2-A16-CD81EGFP cells; read-out: INHIBITION
Put shortly:
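Uninfected HepG2-A16-CD81EGFP cells, 3 × 10^3 per well, 1536-well, plated on prespotted compound at 10 μM final, parasite-free screening media added to match infected plates; puromycin 10 μM positive, DMSO 0.5% negative; run in parallel with 48 h PbLuc assay at 37 °C, 5% CO2; viability by CellTiter-Glo luminescence, normalized to controls.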
Consider `O=C(c1cn(-c2cc(N3CCOCC3)ncn2)cn1)N1CCSCC1`, for which the cytotoxicity at 10 µM is -18.3%.
Consider `CC(C)c1nc2n(n1)CC(NCc1nc(C3CC3)no1)CC2` (centres undefined), for which the cytotoxicity at 10 µM was -7.59%.
On to `COCCNC(=O)c1cccnc1Oc1ccc(Cl)cc1`, for which the cytotoxicity at 10 µM was 6.99%.
Then `COc1ccc(-c2cnc(CN(CC(N)=O)C3CCCC3)o2)cc1`, with -7.95%.
Then `Cc1cc(C)c(CNC(=O)N(C)Cc2ccc3c(c2)OCO3)c(=O)[nH]1`, with -5.53%; and `Cc1ncc(CN(C)C2CCCN(c3cccnn3)C2)s1` (centres undefined), with 0.709%.
`CCC(CC)CN(C)Cc1nc(-c2ccccc2NS(C)(=O)=O)oc1C`: the cytotoxicity at 10 µM is -7.69%.
The same measure for `c1ccc(N2CCC3(COCCN(Cc4cccs4)C3)C2)nc1` (centres undefined): 1.85%; for `CCC(C)c1noc(C2CCN(C(=O)c3ccccn3)CC2)n1` (centres undefined): 4.59%; for `Cc1csc2c(N3CCC(NCCCC4CCOC4)CC3)ncnc12` (centres undefined): 3.3%.
For `Cc1cccc(N2CCN(C(=O)C3CC4(CCNCC4)CN3)CC2)n1` (centres undefined), the cytotoxicity at 10 µM is -4.27%.
As for `CCc1c(C)nc2cc(-c3nccn3C)nn2c1N1CCCC(CO)C1` (centres undefined), the cytotoxicity at 10 µM turned out to be 3.06%.
As for `CN(C)C(=O)N1CCN(Cc2nc3ccccc3[nH]2)[C@H]2CS(=O)(=O)C[C@H]21`, the cytotoxicity at 10 µM was -150%.
As to `O=C1C(N2CCN(c3ccccc3Cl)CC2)CCN1C1CCOCC1` (centres undefined), the cytotoxicity at 10 µM was -0.455%.
Take `Cn1cc(CNc2ccc(CCO)cc2)c(-c2ccncc2)n1`: the cytotoxicity at 10 µM worked out at 5.82%.
Regarding `CCn1cc(C(=O)NC2CCN(S(C)(=O)=O)CC2)c2ccccc21`, the cytotoxicity at 10 µM amounted to 0.95%.
Then `Cc1nnc([C@@]23CCO[C@@H]2CCN(S(=O)(=O)c2ccccc2)C3)o1`, with -99.4%; and `Cc1noc(CN(Cc2cccs2)C2CCS(=O)(=O)C2)n1` (centres undefined), with -3.21%.
Regarding `COCCC(=O)N1C[C@@H]2CC[C@H]1CN(C1Cc3ccccc3C1)C2`, the cytotoxicity at 10 µM is -7.43%.
Take `COc1cc(F)c(CN2CC[C@@](O)(C3CC3)[C@H](C)C2)cc1OC`: the cytotoxicity at 10 µM amounted to 0.0489%.
With `CC(NC(=O)N1CCC(n2cncn2)CC1)c1ccc(F)cc1F` (centres undefined), the cytotoxicity at 10 µM was -9.88%.
As for `COc1ccc(CC(=O)N2CC(=O)NCC(C)(C)C2)cc1`, the cytotoxicity at 10 µM was -0.634%.
Then `CCCn1cc(C(=O)NCCC(=O)NC2CCCCC2)c(C)n1`, with -3.31%; and `CCCc1ccc(CN2CCC3(CCC(=O)N(C)CC3)CC2)o1`, with -4.35%; and `CCCn1c(N2CCCC(C)C2)nc2c(C)nn(C)c2c1=O` (centres undefined), with 13.4%.
In the case of `CC(=O)N[C@@H]1CN(S(=O)(=O)Cc2ccccc2)C[C@H]1C(C)C`, the cytotoxicity at 10 µM was -5.61%.
Then `COCCn1ccnc1C1CCN(C(=O)c2cccc(COC)n2)CC1`, with 1.62%; and `CN(C)c1ccc(C(=O)N2CCCC2c2ccc(Cl)cc2)nn1` (centres undefined), with -10.7%; and `COc1ccc2c(c1)CN(c1cc(N3CCCC3CO)ncn1)CC2` (centres undefined), with -4.16%.
As for `OC1CN(Cc2ccccc2)CCN(c2ccncc2)C1` (centres undefined), the cytotoxicity at 10 µM is -4.74%.
`Cc1nc(CN(C)C2CCN(CCC(=O)N3CCOCC3)C2)no1` (centres undefined): the cytotoxicity at 10 µM is -0.945%.
Then `Cc1nc(CN2CCCN(Cc3nccn3C(C)C)CC2)no1`, with -1.91%; and `CCc1cn[nH]c1C1CCCN(C(=O)c2noc(C)c2COC)C1` (centres undefined), with -1.67%.
Turning to `Cc1sc2ncnc(N3CCC(N(C)Cc4cnn(C)c4)CC3)c2c1C`, the cytotoxicity at 10 µM is -2.98%.
The same measure for `CC1Oc2c(cccc2C(=O)N2CCN(CC(C)(C)O)CC2)NC1=O` (centres undefined): -8.9%.
The same measure for `CC(C)c1nnc2n1CCN(C(=O)c1ccc3cc[nH]c3c1)C2`: 4.02%.
Regarding `CN(C)CCN1CCOCC2(CCCN(C(=O)c3ccccc3)C2)C1` (centres undefined), the cytotoxicity at 10 µM was 5.31%.
The same measure for `Cc1cc(C2CCC2)nc(N2CCC3(CCCNC3=O)C2)n1` (centres undefined): -3.83%.
Then `CN1CCN(S(=O)(=O)c2cccc(F)c2)c2cnccc21`, with -2.95%.
